Assay results from ChEMBL document CHEMBL1781963, “Discovery of novel hepatoselective HMG-CoA reductase inhibitors for treating hypercholesterolemia: a bench-to-bedside case study on tissue selective drug distribution” (Bioorg Med Chem Lett, 2011).

Columns and labels:
[1] = molecular target: T1, OATP1B1 (Homo sapiens, UniProt Q9Y6L6); assay: Drug uptake by human hepatic OATP1B1 transporter expressed in HEK293 cells at 10 uM relative to wild type HEK293 cells; format: ADME, cell-based; conditions: HEK293 cells expressing OATP1B1, read-out: FC
T1 sequence (Q9Y6L6 whole entry): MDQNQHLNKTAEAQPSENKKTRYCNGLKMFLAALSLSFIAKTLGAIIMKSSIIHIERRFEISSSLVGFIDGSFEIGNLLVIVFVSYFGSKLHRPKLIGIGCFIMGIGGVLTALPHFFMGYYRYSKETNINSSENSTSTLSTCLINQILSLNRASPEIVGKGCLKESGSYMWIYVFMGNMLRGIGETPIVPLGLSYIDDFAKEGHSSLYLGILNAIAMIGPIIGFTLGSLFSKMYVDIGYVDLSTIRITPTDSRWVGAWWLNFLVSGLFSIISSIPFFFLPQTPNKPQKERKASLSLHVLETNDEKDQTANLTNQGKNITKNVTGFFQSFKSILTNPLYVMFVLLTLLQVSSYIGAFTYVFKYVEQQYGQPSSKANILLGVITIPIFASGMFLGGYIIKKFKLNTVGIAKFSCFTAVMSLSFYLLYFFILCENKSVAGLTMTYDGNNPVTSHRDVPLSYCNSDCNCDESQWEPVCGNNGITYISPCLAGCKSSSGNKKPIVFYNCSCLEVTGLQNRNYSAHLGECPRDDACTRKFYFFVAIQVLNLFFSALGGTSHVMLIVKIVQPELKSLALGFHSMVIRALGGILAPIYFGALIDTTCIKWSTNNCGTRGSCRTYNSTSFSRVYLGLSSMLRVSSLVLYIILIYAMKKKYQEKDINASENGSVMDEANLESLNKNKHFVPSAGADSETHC
Procedure, shortened: (§1)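 Individual hepatic OATP transporters were over-expressed in CHO or HEK293 cells: rat rOatp1a1, rOatp1a4 and rOatp1b2, and human hOATP1B1, hOATP1B3 and hOATP2B1. Substrate uptake is expressed as fold difference relative to the wild-type parental line. Rosuvastatin/pravastatin served as positive control and midazolam as negative control in each assay.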

[2] = molecular target: T2, OATP1A1 (Rattus norvegicus, UniProt P46720); assay: Drug uptake by rat hepatic OATP1A1 transporters expressed in CHO cells at 1 uM relative to wild type CHO cells; format: ADME, cell-based; conditions: CHO cells expressing rat OATP1A1, read-out: FC; procedure, shortened: as §1
T2 sequence (P46720 whole entry): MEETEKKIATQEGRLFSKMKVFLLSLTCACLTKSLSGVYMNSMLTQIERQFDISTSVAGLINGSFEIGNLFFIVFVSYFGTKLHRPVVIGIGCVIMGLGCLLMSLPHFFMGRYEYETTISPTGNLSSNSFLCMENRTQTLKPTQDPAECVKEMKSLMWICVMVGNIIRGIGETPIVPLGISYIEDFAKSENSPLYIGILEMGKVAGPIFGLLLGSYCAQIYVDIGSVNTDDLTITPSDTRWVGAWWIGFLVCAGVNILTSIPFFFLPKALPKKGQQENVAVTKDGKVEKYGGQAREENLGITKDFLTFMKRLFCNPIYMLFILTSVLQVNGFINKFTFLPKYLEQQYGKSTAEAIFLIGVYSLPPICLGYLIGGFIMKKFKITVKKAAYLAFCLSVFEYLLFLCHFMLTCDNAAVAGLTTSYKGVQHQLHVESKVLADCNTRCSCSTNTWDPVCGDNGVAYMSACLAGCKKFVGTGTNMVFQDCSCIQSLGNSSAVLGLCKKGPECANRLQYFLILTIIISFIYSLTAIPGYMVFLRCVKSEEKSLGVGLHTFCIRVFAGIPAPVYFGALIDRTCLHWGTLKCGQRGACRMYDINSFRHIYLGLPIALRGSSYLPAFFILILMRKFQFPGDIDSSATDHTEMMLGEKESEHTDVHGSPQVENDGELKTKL

[3] = molecular target: T3, OATP1B2 (Rattus norvegicus, UniProt Q9QZX8); assay: Drug uptake by rat hepatic OATP1B2 transporters expressed in CHO cells at 1 uM relative to wild type CHO cells; format: ADME, cell-based; conditions: CHO cells expressing rat OATP1B2, read-out: FC; procedure, shortened: as §1
T3 sequence (Q9QZX8 whole entry): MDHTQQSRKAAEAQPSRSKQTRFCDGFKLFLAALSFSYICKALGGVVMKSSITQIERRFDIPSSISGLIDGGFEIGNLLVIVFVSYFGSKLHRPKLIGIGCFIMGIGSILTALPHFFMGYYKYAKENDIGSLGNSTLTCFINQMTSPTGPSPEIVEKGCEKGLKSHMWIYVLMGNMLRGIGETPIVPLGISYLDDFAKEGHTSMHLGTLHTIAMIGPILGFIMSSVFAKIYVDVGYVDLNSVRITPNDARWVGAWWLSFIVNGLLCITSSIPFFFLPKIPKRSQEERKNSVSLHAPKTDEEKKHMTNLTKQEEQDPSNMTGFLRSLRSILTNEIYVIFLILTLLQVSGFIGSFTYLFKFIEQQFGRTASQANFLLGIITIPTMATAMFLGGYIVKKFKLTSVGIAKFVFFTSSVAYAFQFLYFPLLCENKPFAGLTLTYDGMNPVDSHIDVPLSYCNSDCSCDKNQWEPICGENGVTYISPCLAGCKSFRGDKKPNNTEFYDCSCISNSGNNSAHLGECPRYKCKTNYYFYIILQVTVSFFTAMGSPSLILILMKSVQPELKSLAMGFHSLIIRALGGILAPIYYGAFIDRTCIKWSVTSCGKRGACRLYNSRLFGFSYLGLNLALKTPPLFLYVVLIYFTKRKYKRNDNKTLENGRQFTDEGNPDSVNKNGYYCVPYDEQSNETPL

[4] = molecular target: T2, OATP1A1; assay: Drug uptake by rat hepatic OATP1A1 transporters expressed in CHO cells at 10 uM relative to wild type CHO cells; format: ADME, cell-based; conditions: CHO cells expressing rat OATP1A1, read-out: FC; procedure, shortened: as §1
[5] = system: Syrian golden hamster; assay: Inhibition of cholesterol synthesis in golden syrian hamster assessed as reduction of [14C]-cholesterol level at 10 mg/kg, po followed by 2 hrs after treated with 80 uCi, ip of [14C]-sodium acetate measured after 4 hrs by liquid scintillation counting relative to control; format: functional; conditions: Mesocricetus auratus
Procedure, shortened: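 Hamsters dosed po at 10 mg/kg at t = 0 h. Intraperitoneal 14C sodium acetate at t = 2 h, blood drawn at t = 4 h for 14C cholesterol. Percent inhibition vs untreated controls, n = 8/group.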

[6] = system: Hepatocyte; assay: Drug uptake in sandwich-cultured rat hepatocytes assessed per mg of protein at 1 uM; format: ADME, cell-based
Procedure, shortened: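 Rat or human hepatocytes were cultured in sandwich configuration with a Matrigel overlay and compound uptake was measured. Active uptake was assessed by inhibition with the pan-OATP inhibitor rifamycin SV. Rosuvastatin/pravastatin served as positive control and midazolam as negative control.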

| Compound | uptake ratio at 10 µM [1] | uptake ratio at 1 µM [2] | uptake ratio at 1 µM [3] | uptake ratio at 10 µM [4] | inhibition in vivo at 10 mg/kg [5] | Drug uptake [6] |
| --- | --- | --- | --- | --- | --- | --- |
| CC[C@H](C)C(=O)O[C@H]1C[C@H](O)C=C2C=C[C@H](C)[C@H](CC[C@@H](O)C[C@@H](O)CC(=O)O)[C@H]21 [PRAVASTATIN] | 223 | 2.4 | 3.6 | 3.9 | – | – |
| Cc1ncc2n1-c1ccc(Cl)cc1C(c1ccccc1F)=NC2 [MIDAZOLAM] | 0.9 | 1.6 | 1.1 | 1.7 | – | – |
| CC(C)c1nc(N(C)S(C)(=O)=O)nc(-c2ccc(F)cc2)c1/C=C/[C@@H](O)C[C@@H](O)CC(=O)O [ROSUVASTATIN] | 69.6 | 8.2 | – | 5.3 | -76% | 24 pmol/min/mg |
| Cc1ccc(CNC(=O)c2nn(-c3ccc(F)cc3)c(CC[C@@H](O)C[C@@H](O)CC(=O)O)c2C(C)C)cc1 | 18.4 | 3.6 | 2.9 | 4.2 | -74% | 14 pmol/min/mg |
| O=C([O-])C[C@H](O)C[C@H](O)CCn1c(-c2ccc(F)cc2)nc(C(=O)NCc2cccc(F)c2)c1C1CC1.[Na+] | 84.9 | 5.8 | 1.8 | 4.4 | -68% | 17 pmol/min/mg |
